Measured values reported in ChEMBL document CHEMBL1125740, “Heterocyclic quinones. 17. A new in vivo active antineoplastic drug: 6,7-bis(1-aziridinyl)-4-[[3-(N,N-dimethylamino)propyl]amino]-5,8- quinazolinedione” (J Med Chem, 1991).
Where “and” joins values, the source holds several entries; their conditions need not be identical. Identical values can stand only once.

Experiments:
[1] = tested on: B16; assay: Compound was evaluated in vivo for antitumor activity against B16 melanoma after injecting the compound intravenously for optimal dose; format: functional, Mus musculus
In short: (§1)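 30-60 mg tumor fragments implanted sc by trocar on day 0 into C57Bl/6-derived hosts (B16) or C3H/He-derived hosts (16/C). Drug given iv on days 6, 9 and 13 (B16) or 6, 9 and 12 (16/C), 10 mice per group. Tumors measured by caliper. T/C % taken from median tumor burden of treated vs control groups on day 15 (B16) or day 14 (16/C). Body weight change per mouse recorded at nadir.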

[2] = tested on: B16; assay: Compound was evaluated in vivo for antitumor activity against B16 melanoma after injecting the compound intravenously for total dose.; format: functional, Mus musculus; in short: as §1
[3] = tested on: B16; assay: Compound was evaluated in vivo for antitumor activity against B16 melanoma 2 after injecting the compound intravenously for percent T/C; format: functional, Mus musculus
[4] = tested on: B16; assay: Compound was evaluated in vivo for antitumor activity against B16 melanoma 1 after injecting the compound intravenously for total dose.; format: functional, Mus musculus
[5] = tested on: L1210; assay: Compound was evaluated in vivo for antitumor activity after intraperitoneal administration against L1210(935) for mortality range at an optimal dose of 0.2 mg/kg/injection at 1-4 day schedule.; format: functional, Mus musculus
In short: (§2)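 L1210 leukemia, maintained in DBA/2 mice, was given ip as 10⁵ cells on day 0 to F1 hybrid or strain-of-origin mice over 18 g, in groups of 8. Dosing was ip from day 1, and mortality was checked daily. Median day of death counts dying mice only. %ILS = 100×(treated − control median day of death)/control median. Tumor-free survivors were counted on day 60. Weight change is g/mouse at nadir.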

[6] = tested on: L1210; assay: Compound was evaluated in vivo for antitumor activity after intraperitoneal administration against L1210(935) for total dose at an optimal dose of 1 mg/kg/injection at 1 day schedule.; format: functional, Mus musculus; in short: as §2
[7] = tested on: L1210; assay: Compound was evaluated in vivo for antitumor activity after intraperitoneal administration against L1210(935) for tumor free survivors at an optimal dose of 0.5 mg/kg/injection at 1,4,7,11 day schedule.; format: functional, Mus musculus; in short: as §2
[8] = tested on: L1210; assay: Compound was evaluated in vivo for antitumor activity after intraperitoneal administration against L1210(935) for mortality range at an optimal dose of 0.1 mg/kg/injection at 1-4 day schedule.; format: functional, Mus musculus; in short: as §2
[9] = tested on: L1210; assay: Compound was evaluated in vivo for antitumor activity after intraperitoneal administration against L1210(935)for change in body weight at an optimal dose of 1 mg/kg/injection at 1 day schedule.; format: functional, Mus musculus; in short: as §2
[10] = tested on: L1210; assay: Compound was evaluated in vivo for antitumor activity after intraperitoneal administration against L1210(935)for % increase in life span at an optimal dose of 1 mg/kg/injection at 1 day schedule.; format: functional; details: Mus musculus, L1210, ip, 24 h; in short: as §2
[11] = tested on: P388; assay: Compound was evaluated in vivo for antitumor activity after intraperitoneal administration against P388/L-PAM(14) for % increase in life span at an optimal dose of 1 mg/kg/injection; format: functional; details: Mus musculus, P388, ip
[12] = tested on: P388; assay: Compound was evaluated in vivo for antitumor activity after intraperitoneal administration against P388/L-PAM(14) for median day of death at an optimal dose of 0.125 mg/kg/injection at 1,4,7,11 day schedule.; format: functional, Mus musculus
[13] = tested on: P388; assay: Compound was evaluated in vivo for antitumor activity after intraperitoneal administration against P388/L-PAM(14) for median day of death at an optimal dose of 0.1 mg/kg/injection at 1,2,3,4 day schedule.; format: functional, Mus musculus
[14] = tested on: P388; assay: Compound was evaluated in vivo for antitumor activity after intraperitoneal administration against P388/L-PAM(14) for median day of death at an optimal dose of 0.2 mg/kg/injection at 1,2,3,4 day schedule.; format: functional, Mus musculus
[15] = tested on: P388; assay: Compound was evaluated in vivo for antitumor activity after intraperitoneal administration against P388/L-PAM(14) for median day of death at an optimal dose of 1 mg/kg/injection; format: functional, Mus musculus
[16] = tested on: P388; assay: Compound was evaluated in vivo for antitumor activity after intraperitoneal administration against P388/L-PAM(12) for change in body weight at an optimal dose of 0.75 mg/kg/injection; format: functional, Mus musculus
[17] = tested on: P388; assay: Compound was evaluated in vivo for antitumor activity after intraperitoneal administration against P388/L-PAM(14) for tumor free survivors at an optimal dose of 0.5 mg/kg/injection at 1,4,7,11 day schedule on day 60; format: functional, Mus musculus
[18] = tested on: P388; assay: Compound was evaluated in vivo for antitumor activity after intraperitoneal administration against P388/L-PAM(14) for total dose at an optimal dose of 0.125 mg/kg/injection at 1,4,7,11 day schedule.; format: functional, Mus musculus
[19] = tested on: P388; assay: Compound was evaluated in vivo for antitumor activity after intraperitoneal administration against P388/L-PAM(14) for total dose at an optimal dose of 0.2 mg/kg/injection at 1,2,3,4 day schedule.; format: functional, Mus musculus
[20] = tested on: P388; assay: Compound was evaluated in vivo for antitumor activity after intraperitoneal administration against P388/L-PAM(14) for mortality range at an optimal dose of 0.4 mg/kg/injection at 1,2,3,4 day schedule.; format: functional, Mus musculus
[21] = tested on: P388; assay: Compound was evaluated in vivo for antitumor activity after intraperitoneal administration against P388/L-PAM(14) for change in body weight at an optimal dose of 0.5 mg/kg/injection at one day schedule.; format: functional, Mus musculus
[22] = tested on: P388; assay: Compound was evaluated in vivo for antitumor activity after intraperitoneal administration against P388/L-PAM(14) for change in body weight at an optimal dose of 1 mg/kg/injection; format: functional, Mus musculus
[23] = tested on: P388; assay: Compound was evaluated in vivo for antitumor activity after intraperitoneal administration against P388 (1313) for tumor free survivors at an optimal dose of 0.2 mg/kg/injection; format: functional, Mus musculus
[24] = tested on: P388; assay: Compound was evaluated in vivo for antitumor activity after intraperitoneal administration against P388/L-PAM(14) for % increase in life span at an optimal dose of 0.2 mg/kg/injection at 1,2,3,4 day schedule.; format: functional; details: Mus musculus, P388, ip
[25] = tested on: P388; assay: Compound was evaluated in vivo for antitumor activity after intraperitoneal administration against P388 (1313) for median day of death at an optimal dose of 0.4 mg/kg/injection; format: functional, Mus musculus
[26] = tested on: P388; assay: Compound was evaluated in vivo for antitumor activity after intraperitoneal administration against P388 (1313) for median day of death at an optimal dose of 0.5 mg/kg/injection; format: functional, Mus musculus
[27] = tested on: P388; assay: Compound was evaluated in vivo for antitumor activity after intraperitoneal administration against P388 (1313) for change in body weight at an optimal dose of 0.4 mg/kg/injection; format: functional, Mus musculus
[28] = tested on: P388; assay: Compound was evaluated in vivo for antitumor activity after intraperitoneal administration against P388 (1313) for change in body weight at an optimal dose of 1 mg/kg/injection; format: functional, Mus musculus
[29] = Compound was evaluated in vivo for antitumor activity against colon adenocarcinoma 38 after injecting the compound intravenously for percent T/C (value in parentheses indicates the day of evaluation); format: functional, Mus musculus
[30] = Compound was evaluated in vivo for antitumor activity against mammary adenocarcinoma 16/C after injecting the compound intravenously for percent T/C; format: functional, Mus musculus; in short: as §1
[31] = Compound was evaluated in vivo for antitumor activity against Lewis Lung cercinoma after injecting the compound intravenously for total dose.; format: functional, Mus musculus
In short: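 Lewis lung carcinoma: 10^6 cells implanted im into C57Bl/6-derived hosts. Drug given iv on days 5, 9 and 13, 10 mice per group. Median tumor burden and weight nadir recorded. Survivors were killed on day 19, and their lungs were fixed in Fekete solution so that macroscopic metastases could be counted.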

CN(C)CCCNc1ncnc2c1C(=O)C(N1CC1)=C(N1CC1)C2=O
Optimal dose [1]: 0.4 mg/kg and 0.2 mg/kg
Total dose [2]: 0.6 mg/kg
T/C [3]: 53%
Total dose [4]: 1.8 mg/kg
Mortality [5]: 14 days
Total dose [6]: 1 mg/kg
Survivors [7]: 1
Mortality [8]: 14 days
Change in body weight [9]: 0.6 g mouse-1
ILS at 1 mg/kg [10]: 27%
ILS at 1 mg/kg [11]: 36%
Median day of death [12]: 15.5
Median day of death [13]: 14
Median day of death [14]: 19
Median day of death [15]: 19
Change in body weight [16]: -1 g mouse-1
Survivors [17]: 0
Total dose [18]: 0.5 mg/kg
Total dose [19]: 0.8 mg/kg
Mortality [20]: 27 days
Change in body weight [21]: 1.3
Change in body weight [22]: -1.2 g mouse-1
Survivors [23]: 0
ILS at 0.2 mg/kg [24]: 36%
Median day of death [25]: 23
Median day of death [26]: 25
Change in body weight [27]: -0.9 g mouse-1
Change in body weight [28]: -0.5
T/C [29]: 102%
T/C [30]: 48% and 68%
Total dose [31]: 1.2 mg/kg and 0.6 mg/kg
